Experimental findings from PMC5935509 (Bioactive Materials, 2017) are described below.

The assay has as its system HeLa cells. In words: Cytotoxicity measurement, CCK-8 cell viability assay. It is filed as cell-based. As to conditions: 24 h of incubation, mean, n = 4. The gist of the method:
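HeLa cells seeded at 10⁴ cells/well. For the combination arm, anticancer drug was added first (final 1, 10 or 100 µM), then self-assembling peptide at final 16 or 26 µM, charge-matched between peptides. Peptide-alone wells received the same peptide levels. After 24 h, drug and peptide were removed and viability read by CCK-8 absorbance at 450 nm. Four replicates, mean ± SD.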
(In general: Tetrazolium assays rely on reduction of a dye to a coloured formazan, in cell work by metabolically active cells.)

Turning to `COc1cccc2c1C(=O)c1c(O)c3c(c(O)c1C2=O)C[C@@](O)(C(=O)CO)C[C@@H]3O[C@H]1C[C@H](N)[C@H](O)[C@H](C)O1` [DOX, Doxorubicin], the cell viability (1 μM DOX, K10 16 μM or K6 26 μM) is reported as 70% and the cell viability (100 μM DOX) was 18%.

One may read the cell viability as a read-out of living cells in per cent, often relative to untreated cells.
